Assay results as given in ChEMBL document CHEMBL3992553, “New nitrofurans amenable by isocyanide multicomponent chemistry are active against multidrug-resistant and poly-resistant Mycobacterium tuberculosis” (Bioorg Med Chem, 2017).
Converted amounts (≈) assume the structure as drawn.

System: Staphylococcus aureus
Assay: Antibacterial activity against methicillin-resistant Staphylococcus aureus DSM 11822 after 18 hrs
Assay type: functional
Conditions: DSM 11822, 18 h
Outline: (§1)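 Broth microdilution MIC. Gram-negatives grown overnight at 37 °C in Müller-Hinton broth + 1% glucose, pH 7.2; Gram-positives in trypticase soy broth with yeast extract, pH 7.2. Inoculum 5×10^5 cfu/mL final. Serial dilutions from 100 µM down to 0.2 µM, DMSO ≤1%. 18 h at 37 °C, moist; OD600. MIC = lowest concentration completely suppressing growth.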

Question: With `CC1(C(=O)NC2CCCCC2)CSCC(=O)N1/N=C/c1ccc([N+](=O)[O-])o1` (stereo unspecified) as the compound, how does the MIC read?
Answer: 100 µM (≈ 39.4 µg/mL)

Question: For `CC1(C(=O)NCc2ccccc2)CSCC(=O)N1/N=C/c1ccc([N+](=O)[O-])o1` (stereo unspecified), which MIC is on record?
Answer: > 100 µM

System: Staphylococcus aureus
Assay: Antibacterial activity against methicillin-resistant Staphylococcus aureus RKI 11-02670 after 18 hrs
Assay type: functional
Conditions: RKI 11-02670, 18 h
Outline: as §1

Question: Which results are given for `CC1(C(=O)NC2CCCCC2)CSCC(=O)N1/N=C/c1ccc([N+](=O)[O-])o1` (stereo unspecified)?
Answer: EC50: 55 µM; MIC: 100 µM (≈ 39.4 µg/mL)

Question: For `CC1(C(=O)NCc2ccccc2)CSCC(=O)N1/N=C/c1ccc([N+](=O)[O-])o1` (stereo unspecified), which EC50 is on record?
Answer: 64 µM

Question: And the MIC?
Answer: > 100 µM

System: Enterococcus faecium
Assay: Antibacterial activity against Enterococcus faecium DSM 20477 after 18 hrs
Assay type: functional
Conditions: DSM 20477, 18 h
Outline: as §1

Question: With `CC1(C(=O)NC2CCCCC2)CSCC(=O)N1/N=C/c1ccc([N+](=O)[O-])o1` (stereo unspecified) as the compound, how does the MIC read?
Answer: > 100 µM

Question: With `CC1(C(=O)NCc2ccccc2)CSCC(=O)N1/N=C/c1ccc([N+](=O)[O-])o1` (stereo unspecified) as the compound, how does the EC50 read?
Answer: > 100 µM

Question: And the MIC?
Answer: > 100 µM

System: Escherichia coli
Assay: Antibacterial activity against Escherichia coli DSM 1116 after 18 hrs
Assay type: functional
Conditions: DSM 1116, 18 h
Outline: as §1

Question: Which EC50 does the source give for `CC1(C(=O)NCc2ccccc2)CSCC(=O)N1/N=C/c1ccc([N+](=O)[O-])o1` (stereo unspecified) here?
Answer: > 100 µM

Question: What about the MIC of the same compound?
Answer: > 100 µM

System: Pseudomonas aeruginosa
Assay: Antibacterial activity against Pseudomonas aeruginosa PA7 DSM 24068 after 18 hrs
Assay type: functional
Conditions: PA7 DSM 24068, 18 h
Outline: as §1

Question: Which results are given for `CC1(C(=O)NCc2ccccc2)CSCC(=O)N1/N=C/c1ccc([N+](=O)[O-])o1` (stereo unspecified)?
Answer: EC50: > 100 µM; MIC: > 100 µM

System: Acinetobacter baumannii
Assay: Antibacterial activity against Acinetobacter baumannii DSM 30007 after 18 hrs
Assay type: functional
Conditions: DSM 30007, 18 h
Outline: as §1

Question: Which MIC does the source give for `CC1(C(=O)NC2CCCCC2)CSCC(=O)N1/N=C/c1ccc([N+](=O)[O-])o1` (stereo unspecified) here?
Answer: > 100 µM

Question: Which EC50 does the source give for `CC1(C(=O)NCc2ccccc2)CSCC(=O)N1/N=C/c1ccc([N+](=O)[O-])o1` (stereo unspecified) here?
Answer: > 100 µM

Question: And the MIC?
Answer: > 100 µM

System: Escherichia coli
Assay: Growth inhibition of Escherichia coli DSM 1116 at 100 uM after 18 hrs relative to control
Assay type: functional
Conditions: DSM 1116, 18 h, read-out: GI
Outline: (§2)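 Gram-negative culture grown overnight at 37 °C in Müller-Hinton broth + 1% glucose, pH 7.2, then tested at 5×10^5 cfu/mL final. Compound at 100 µM from DMSO stock, DMSO ≤1%. Incubated 18 h at 37 °C under moist conditions. OD600 read; value reported as % growth inhibition.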

Question: With `CC1(C(=O)NC2CCCCC2)CSCC(=O)N1/N=C/c1ccc([N+](=O)[O-])o1` (stereo unspecified) as the compound, how does the inhibition of growth at 100 µM read?
Answer: 84%

System: Pseudomonas aeruginosa
Assay: Growth inhibition of Pseudomonas aeruginosa PA7 DSM 24068 at 100 uM after 18 hrs relative to control
Assay type: functional
Conditions: PA7 DSM 24068, 18 h, read-out: GI
Outline: as §2

Question: With `CC1(C(=O)NC2CCCCC2)CSCC(=O)N1/N=C/c1ccc([N+](=O)[O-])o1` (stereo unspecified) as the compound, how does the inhibition of growth at 100 µM read?
Answer: 91%

System: Klebsiella pneumoniae
Assay: Antibacterial activity against Klebsiella pneumoniae DSM 11678 after 18 hrs
Assay type: functional
Conditions: DSM 11678, 18 h
Outline: as §1

Question: For `CC1(C(=O)NC2CCCCC2)CSCC(=O)N1/N=C/c1ccc([N+](=O)[O-])o1` (stereo unspecified), which MIC is on record?
Answer: > 100 µM

Question: With `CC1(C(=O)NCc2ccccc2)CSCC(=O)N1/N=C/c1ccc([N+](=O)[O-])o1` (stereo unspecified) as the compound, how does the EC50 read?
Answer: > 100 µM

Question: And the MIC?
Answer: > 100 µM

System: Mycobacterium tuberculosis
Assay: Antimycobacterial activity against Mycobacterium tuberculosis H37Rv after 7 days by REMA
Assay type: functional
Conditions: 168 h
Outline: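 REMA. 3-week H37Rv culture (2nd generation on Löwenstein–Jensen) vortexed with glass beads, set to 1.0 McFarland in 7H9, diluted 20-fold in 7H9 + OADC. 2-fold dilutions, final 1.6–400 µg/mL, 200 µL wells. 7 days at 35 °C, then resazurin 18 h. Fluorescence ex 520/em 590. MIC where signal plateaued or matched the 1% population control (t test).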

Question: For `CC1(C(=O)NC2CCCCC2)CSCC(=O)N1/N=C/c1ccc([N+](=O)[O-])o1` (stereo unspecified), which MIC is on record?
Answer: 32 µM (≈ 12.6 µg/mL)

Question: Which MIC does the source give for `CC1(C(=O)NCc2ccccc2)CSCC(=O)N1/N=C/c1ccc([N+](=O)[O-])o1` (stereo unspecified) here?
Answer: > 100 µM

System: not listed separately
Assay: (§3) Cytotoxicity against mouse L929 cells assessed as reduction in cell viability after 5 days by WST1 assay
Assay type: cell-based
Conditions: mouse, L929 cells
Outline: (§4)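 KB-3-1 or L929 cells, 1500 per well, in DMEM + 5% FBS. Exposed to serially diluted compound for 5 days. WST-1 added, plates incubated at 37 °C (20 min for KB-3-1), absorbance read at 450 nm (reference 600 nm). Viability given as % of controls.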

Question: Which IC90 at 120 h does the source give for `CC1(C(=O)NC2CCCCC2)CSCC(=O)N1/N=C/c1ccc([N+](=O)[O-])o1` (stereo unspecified) here?
Answer: > 100 µM

System: L929
Assay: as §3
Assay type: cell-based
Conditions: Mus musculus, L929, 120 h
Outline: as §4

Question: For `CC1(C(=O)NC2CCCCC2)CSCC(=O)N1/N=C/c1ccc([N+](=O)[O-])o1` (stereo unspecified), which IC50 is on record?
Answer: 50 µM

System: not listed separately
Assay: (§5) Cytotoxicity against human KB-3-1 cells assessed as reduction in cell viability after 5 days by WST1 assay
Assay type: cell-based
Conditions: human, KB-3-1 cells
Outline: as §4

Question: With `CC1(C(=O)NC2CCCCC2)CSCC(=O)N1/N=C/c1ccc([N+](=O)[O-])o1` (stereo unspecified) as the compound, how does the IC90 at 120 h read?
Answer: 100 µM

System: KB 3-1
Assay: as §5
Assay type: cell-based
Conditions: Homo sapiens, KB 3-1, 120 h
Outline: as §4

Question: For `CC1(C(=O)NC2CCCCC2)CSCC(=O)N1/N=C/c1ccc([N+](=O)[O-])o1` (stereo unspecified), which IC50 is on record?
Answer: 16 µM

System: not listed separately
Assay: (§6) Cytotoxicity against human MCF7 cells assessed as reduction in cell viability after 5 days by WST1 assay
Assay type: cell-based
Conditions: human, MCF7 cells
Outline: (§7)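 MCF-7 cells, 3000 per well, in RPMI + 5% FBS, 0.5% NEAA, 0.5% GlutaMAX and insulin 5 µg/mL. Exposed to serially diluted compound for 5 days. WST-1 incubation 2 h at 37 °C, absorbance read at 450 nm (reference 600 nm). Viability given as % of controls.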

Question: Which IC90 at 120 h does the source give for `CC1(C(=O)NC2CCCCC2)CSCC(=O)N1/N=C/c1ccc([N+](=O)[O-])o1` (stereo unspecified) here?
Answer: > 100 µM

System: MCF7
Assay: as §6
Assay type: cell-based
Conditions: Homo sapiens, MCF7, 120 h
Outline: as §7

Question: Which IC50 does the source give for `CC1(C(=O)NC2CCCCC2)CSCC(=O)N1/N=C/c1ccc([N+](=O)[O-])o1` (stereo unspecified) here?
Answer: 8.7 µM

System: not listed separately
Assay: Cytotoxicity against human FS4-LTM cells assessed as reduction in cell viability after 24 hrs by WST1 assay
Assay type: cell-based
Conditions: Homo sapiens, FS4-LTM, 24 h
Outline: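 FS4-LTM conditionally immortalized human fibroblasts, kept without doxycycline for primary-like behaviour, in DMEM + 5% FBS. Exposed to serially diluted compound for 24 h. WST-1 added, plates incubated at 37 °C, absorbance read at 450 nm (reference 600 nm). Viability given as % of controls set to 100%.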

Question: Which IC50 does the source give for `CC1(C(=O)NC2CCCCC2)CSCC(=O)N1/N=C/c1ccc([N+](=O)[O-])o1` (stereo unspecified) here?
Answer: 8.7 to 100 µM

Same assay, conditions: human, FS4-LTM cells

Question: With `CC1(C(=O)NC2CCCCC2)CSCC(=O)N1/N=C/c1ccc([N+](=O)[O-])o1` (stereo unspecified) as the compound, how does the IC90 at 24 h read?
Answer: ≥ 100 µM
